Experimental data reported in ChEMBL document CHEMBL4196108, “5-Aroylindoles Act as Selective Histone Deacetylase 6 Inhibitors Ameliorating Alzheimer's Disease Phenotypes” (J Med Chem, 2018).
The source made the active and inactive calls. The rule behind the calls is not given here.

Experiments:
[1] = Plasma concentration in Sprague-Dawley rat at 50 mg/kg, po after 1 hr by HPLC-MS/MS analysis; type: ADME, organism-based
[2] = target: T1, Protein deacetylase HDAC6 (Mus musculus) (UniProt Q9Z2V5); test: Inhibition of HDAC6 in mouse Neuro-2a cells transfected with pCAX FLAG APP and pRK5-EGFP-Tau P301L plasmids assessed as increase in HSP90 acetylation at 1 uM after 24 hrs by coimmunoprecipitation analysis; type: cell-based
T1 sequence (whole entry): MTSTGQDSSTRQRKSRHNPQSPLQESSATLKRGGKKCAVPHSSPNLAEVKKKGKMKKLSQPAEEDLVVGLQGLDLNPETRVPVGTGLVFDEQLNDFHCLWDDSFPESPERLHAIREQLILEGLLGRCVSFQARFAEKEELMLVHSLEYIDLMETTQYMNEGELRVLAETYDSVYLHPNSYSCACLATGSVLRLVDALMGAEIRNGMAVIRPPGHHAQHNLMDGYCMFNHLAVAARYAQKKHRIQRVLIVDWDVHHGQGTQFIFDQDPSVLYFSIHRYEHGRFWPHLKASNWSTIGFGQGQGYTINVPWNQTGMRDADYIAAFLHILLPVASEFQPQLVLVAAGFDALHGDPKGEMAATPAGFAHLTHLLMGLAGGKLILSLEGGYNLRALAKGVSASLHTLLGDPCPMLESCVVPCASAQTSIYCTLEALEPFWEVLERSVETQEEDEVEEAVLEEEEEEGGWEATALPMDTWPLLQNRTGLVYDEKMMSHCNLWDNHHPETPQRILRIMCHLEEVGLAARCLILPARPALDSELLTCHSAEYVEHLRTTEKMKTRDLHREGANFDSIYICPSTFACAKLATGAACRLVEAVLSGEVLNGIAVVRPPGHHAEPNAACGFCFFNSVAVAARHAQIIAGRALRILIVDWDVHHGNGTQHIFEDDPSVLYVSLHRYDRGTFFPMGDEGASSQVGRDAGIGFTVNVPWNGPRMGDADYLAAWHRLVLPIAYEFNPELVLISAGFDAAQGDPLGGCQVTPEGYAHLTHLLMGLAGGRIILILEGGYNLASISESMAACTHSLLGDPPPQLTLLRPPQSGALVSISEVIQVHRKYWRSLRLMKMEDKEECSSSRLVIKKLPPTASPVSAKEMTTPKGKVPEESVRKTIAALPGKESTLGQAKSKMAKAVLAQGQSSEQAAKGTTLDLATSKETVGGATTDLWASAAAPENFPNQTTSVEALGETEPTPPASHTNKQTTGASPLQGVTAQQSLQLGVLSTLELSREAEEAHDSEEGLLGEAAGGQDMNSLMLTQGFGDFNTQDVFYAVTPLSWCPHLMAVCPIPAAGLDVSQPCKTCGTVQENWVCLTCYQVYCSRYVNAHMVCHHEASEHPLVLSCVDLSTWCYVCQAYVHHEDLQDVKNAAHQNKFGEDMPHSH
Summary of the method: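 SH-SY5Y and Neuro-2a cells cotransfected 24 h with APP695/Tau P301L plasmids, treated 24 h at 1 µM (ACY-1215 reference). 30 µg lysate immunoprecipitated overnight at 4 °C with anti-HDAC6 or anti-acetyl-lysine antibodies plus protein A/G beads, run on 8% SDS-PAGE, probed for Hsp90; Hsp70 by immunoblot. Three independent experiments.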

[3] = Ratio of drug level in brain to plasma in Sprague-Dawley rat at 50 mg/kg, po after 3 hrs; type: ADME, organism-based; details: read-out: BPR
[4] = target: T1, Protein deacetylase HDAC6 (Mus musculus); test: Inhibition of HDAC6 in mouse Neuro-2a cells transfected with pCAX FLAG APP and pRK5-EGFP-Tau P301L plasmids assessed as inhibition of Tau P301L mutant phosphorylation at Ser404 residue at 1 uM after 24 hrs by Western blot analysis; type: cell-based
Summary of the method: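 SH-SY5Y or Neuro-2a cells cotransfected 24 h with pCAX APP695 and pRK5-EGFP-Tau P301L, then treated 24 h at 1 µM. 20 µg lysate protein immunoblotted for APP and phospho-tau Ser396/Ser404. Mean ± STD of three independent experiments; Student's t-test.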

[5] = target: T2, Protein deacetylase HDAC6 (Homo sapiens) (UniProt Q9UBN7); test: Inhibition of HDAC6 in human SH-SY5Y cells transfected with pCAX FLAG APP and pRK5-EGFP-Tau P301L plasmids assessed as suppression of phosphorylated tau P301L mutant-induced apoptosis by measuring accumulation at sub-G1 phase at 0.01 uM after 24 hrs by propidium iodide staining-based flow cytometry (reference value: 22.01%); type: cell-based; set-up: scale not given: the % may be the effect or the level left
T2 sequence (whole entry): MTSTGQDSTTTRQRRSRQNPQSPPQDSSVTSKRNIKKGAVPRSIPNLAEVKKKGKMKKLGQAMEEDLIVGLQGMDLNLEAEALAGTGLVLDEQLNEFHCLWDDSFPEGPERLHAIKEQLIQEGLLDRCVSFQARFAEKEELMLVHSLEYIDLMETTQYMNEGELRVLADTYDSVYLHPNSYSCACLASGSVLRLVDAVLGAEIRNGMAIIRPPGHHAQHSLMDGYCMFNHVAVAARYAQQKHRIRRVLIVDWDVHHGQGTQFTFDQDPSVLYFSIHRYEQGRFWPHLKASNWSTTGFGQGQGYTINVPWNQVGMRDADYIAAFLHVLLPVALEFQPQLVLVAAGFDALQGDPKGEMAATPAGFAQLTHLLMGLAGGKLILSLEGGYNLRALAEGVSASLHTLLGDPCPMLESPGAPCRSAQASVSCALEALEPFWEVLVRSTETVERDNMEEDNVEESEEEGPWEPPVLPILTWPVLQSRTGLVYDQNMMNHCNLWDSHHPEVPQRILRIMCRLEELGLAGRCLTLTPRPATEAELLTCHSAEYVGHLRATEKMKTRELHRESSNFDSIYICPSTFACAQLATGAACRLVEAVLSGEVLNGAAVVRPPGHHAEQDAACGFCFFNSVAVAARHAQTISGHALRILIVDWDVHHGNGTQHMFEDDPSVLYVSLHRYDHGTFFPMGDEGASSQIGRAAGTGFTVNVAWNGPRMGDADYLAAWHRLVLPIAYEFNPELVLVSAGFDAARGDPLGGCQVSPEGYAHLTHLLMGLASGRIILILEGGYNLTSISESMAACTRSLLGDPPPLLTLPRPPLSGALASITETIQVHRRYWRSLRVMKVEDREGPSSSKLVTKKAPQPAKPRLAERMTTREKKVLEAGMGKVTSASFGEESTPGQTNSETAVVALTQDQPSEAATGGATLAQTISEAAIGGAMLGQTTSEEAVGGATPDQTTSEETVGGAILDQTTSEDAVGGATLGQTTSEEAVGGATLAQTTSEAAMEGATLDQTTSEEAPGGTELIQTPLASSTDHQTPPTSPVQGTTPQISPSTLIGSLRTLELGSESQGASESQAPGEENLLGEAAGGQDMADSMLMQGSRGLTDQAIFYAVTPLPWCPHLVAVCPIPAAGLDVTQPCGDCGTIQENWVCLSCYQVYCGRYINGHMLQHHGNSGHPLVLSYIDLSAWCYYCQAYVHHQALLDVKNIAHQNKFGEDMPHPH

With `COc1ccc(C(=O)c2ccc3c(ccn3Cc3ccc(C(=O)NO)cc3)c2)cc1` the concentration at 1 h [1] was 8.5 ng/mL, the inhibition [2] was “Active” and the Kp at 3 h [3] was 0.86. The inhibition [4] was “Active” and the Activity [5] was 15.6%.
